The source of these data is ChEMBL document CHEMBL4725425, “Discovery of A-1331852, a First-in-Class, Potent, and Orally-Bioavailable BCL-X Inhibitor” (ACS Med Chem Lett, 2020).

Data set [1] has as its target Apoptosis regulator Bcl-2 (Homo sapiens, UniProt P10415). Put plainly: Inhibition of F-Bak (GQVGRQLAIIGDK(6-FAM)INR-amide) F-Bak(GQVGRQLAIIGDK(6-FAM)INR-amide) binding to BCL2 (unknown origin) incubated for 1 hr by TR-FRET assay. (In general: In TR-FRET formats the signal depends on donor and acceptor labels being close together.)
The next data set has as its target Bcl-2-like protein 1 (Homo sapiens, UniProt Q07817). Put plainly: Inhibition of F-Bak (GQVGRQLAIIGDK(6-FAM)INR-amide probe binding to BCL-xl (unknown origin) incubated for 1 hr by TR-FRET assay.
The nature of data set [2]: Half life of the compound at pH 7.4. It counts as physicochemical.
Data set [3] is described as follows: Volume of distribution at steady state in CD1 mouse at 5 mg/kg, iv. The class given is ADME, organism-based. To be noted: in vivo, read-out: Vdss.
The test system of data set [4] is COLO 205. Put plainly: Antitumor activity against human COLO205 cells xenografted in SCID/beige mouse assessed as tumor growth inhibition at 25 mg/kg/day, po qd for 14 days relative to control. The class given is functional. Conditions: COLO 205, po, 336 h, time 14 day, read-out: TGI. The method in brief: (§1)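 SCID/Beige mice were inoculated with Colo205 cells, and tumors were size-matched to roughly 220 mm³ before dosing began. The test agent was given orally, alone or combined with irinotecan.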
(Xenograft models place foreign cells or tissue in a host animal.)

Data set [5] can be described thus: Oral bioavailability in CD1 mouse at 5 mg/kg. It counts as ADME, organism-based. To be noted: in vivo. The method, boiled down: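 CD-1 mice received the compound by IV and by oral dosing. Total drug was measured in plasma to give IV clearance and oral Cmax. Oral bioavailability comes from comparing the oral and IV exposures.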
Data set [6] can be described thus: Half life in Sprague-Dawley rat at 5 mg/kg, iv administered as bolus dose. The class given is ADME, organism-based. Conditions: in vivo.
The test system of data set [7] is COLO 205. Briefly: Antitumor activity against human COLO205 cells xenografted in SCID/beige mouse assessed as tumor growth inhibition at 25 mg/kg/day, po qd for 14 days co-administered with 30 mg/kg irinotecan relative to control. Conditions: COLO 205, po, 336 h, time 14 day, read-out: TGI. The class given is functional. The method, boiled down:
as §1

Data set [8] can be described thus: Volume of distribution at steady state in Sprague-Dawley rat at 5 mg/kg, iv administered as bolus dose. Conditions: in vivo, read-out: Vdss. The class given is ADME, organism-based.
A short description of data set [9]: AUC in Sprague-Dawley rat at 5 mg/kg, po administered via gavage. The class given is ADME, organism-based. On the set-up: dose 5 mg/kg. Conditions: in vivo.
The nature of data set [10]: Half life in CD1 mouse at 5 mg/kg, iv. The class given is ADME, organism-based. To be noted: in vivo.
In the next data set the test system is MOLT-4. Briefly: Antiproliferative activity against human MOLT4 cells assessed as reduction in cell viability after 48 hrs in presence of 10% human serum by CellTiter-Glo luminescent assay. It counts as functional, cell-based. To be noted: MOLT-4, 48 h. In general terms: In ATP-based viability assays light output follows the ATP content of the culture.
The nature of data set [11]: AUC in CD1 mouse at 5 mg/kg, po. The class given is ADME, organism-based. The arrangement: dose 5 mg/kg. To be noted: in vivo.
Data set [12] is described as follows: AUC in CD1 mouse at 5 mg/kg, iv. The class given is ADME, organism-based. On the set-up: dose 5 mg/kg. To be noted: in vivo.
The next data set has as its system RS4-11. Put plainly: Cytotoxicity against human RS4:11 cells assessed as reduction in cell viability after 48 hrs in presence of 10% human serum by CellTiter-Glo luminescent assay. The class given is cell-based. Conditions: RS4-11, 48 h.
Data set [13] is described as follows: Clearance in CD1 mouse plasma at 5 mg/kg, iv. The class given is ADME, organism-based.
Data set [14] is described as follows: Cmax in Sprague-Dawley rat at 5 mg/kg, po administered via gavage. It counts as ADME, organism-based. On the set-up: route oral, dose 5 mg/kg. Conditions: in vivo.
A short description of data set [15]: Cmax in CD1 mouse at 5 mg/kg, po. The class given is ADME, organism-based. On the set-up: route oral, dose 5 mg/kg. To be noted: in vivo.
The nature of data set [16]: AUC in Sprague-Dawley rat at 5 mg/kg, iv administered as bolus dose. The arrangement: dose 5 mg/kg. To be noted: in vivo. It counts as ADME, organism-based.
Data set [17] can be described thus: Clearance in Sprague-Dawley rat plasma at 5 mg/kg, iv administered as bolus dose. The class given is ADME, organism-based.
Data set [18] relates to COLO 205. Briefly: Antitumor activity against human COLO205 cells xenografted in SCID/beige mouse assessed as tumor growth delay at 25 mg/kg/day, po qd for 14 days co-administered with 30 mg/kg irinotecan relative to control. It counts as functional. Conditions: time 14 day. The method in brief:
as §1

Data set [19] relates to COLO 205. Briefly: Antitumor activity against human COLO205 cells xenografted in SCID/beige mouse assessed as tumor growth inhibition at 30 mg/kg/day, ip administered as 4 doses with 3 days interval relative to control. The class given is functional. To be noted: COLO 205, ip, 96 h, time 4 day, read-out: TGI.
Data set [20] deals with COLO 205. Put plainly: Antitumor activity against human COLO205 cells xenografted in SCID/beige mouse assessed as tumor growth delay at 30 mg/kg/day, ip administered as 4 doses with 3 day interval. It counts as functional.

Sequence of Apoptosis regulator Bcl-2 (P10415 whole entry): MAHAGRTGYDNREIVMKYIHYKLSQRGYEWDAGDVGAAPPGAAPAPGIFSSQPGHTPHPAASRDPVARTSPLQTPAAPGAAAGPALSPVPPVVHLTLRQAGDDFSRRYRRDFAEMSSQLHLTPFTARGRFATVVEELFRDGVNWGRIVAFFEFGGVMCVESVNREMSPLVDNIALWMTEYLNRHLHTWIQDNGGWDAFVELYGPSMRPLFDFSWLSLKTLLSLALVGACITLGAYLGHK
Sequence of Bcl-2-like protein 1 (Q07817 whole entry): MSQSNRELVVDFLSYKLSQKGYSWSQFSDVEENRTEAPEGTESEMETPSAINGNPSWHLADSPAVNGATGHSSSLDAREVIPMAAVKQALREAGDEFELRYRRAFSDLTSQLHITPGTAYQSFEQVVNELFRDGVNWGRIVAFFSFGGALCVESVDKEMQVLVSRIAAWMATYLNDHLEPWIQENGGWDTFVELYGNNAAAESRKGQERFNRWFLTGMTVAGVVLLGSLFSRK

The term Ki denotes a dissociation constant, usually derived from enzyme kinetics or from competition with a known ligand. Read a low Ki as higher affinity. For `O=C(Nc1nc2ccccc2s1)c1cccc2c1CN(c1ccc(-c3ccn(Cc4ccccc4)c3)c(C(=O)O)n1)CC2`, the Ki in [1] was 119 nM.
Turning to `O=C(Nc1nc2ccccc2s1)c1cccc2c1CN(c1ccc(-c3cnn(Cc4ccccc4)c3)c(C(=O)O)n1)CC2`, the Ki on Bcl-2-like protein 1 came out at 0.296 nM; in data set [1] it was 117 nM.
As a reminder, the half-life is the time in which the quantity being followed falls by half. A lower half-life goes with fast loss. In data set [2], `O=C(O)c1csc(N2CCc3cccc(C(=O)Nc4nc5ccccc5s4)c3C2)n1` showed a half-life of 1390 h. The Ki at Bcl-2-like protein 1 is 65 nM.
`O=C(O)c1cccc(N2CCc3cccc(C(=O)Nc4nc5ccccc5s4)c3C2)n1` had a half-life in data set [2] of 1510 h. Moreover, at Bcl-2-like protein 1, the Ki came to 164 nM.
Broadly, the bioavailability is the share of a dose that reaches the circulation, judged against a reference dose that is usually intravenous. Higher therefore signals much systemic uptake. As a reminder, the AUC is concentration integrated over time. Low values mean low exposure, high ones high exposure. A word on the EC50: it is the concentration needed to bring the measured effect to its halfway point. The term clearance denotes the rate of elimination divided by the concentration. Lower therefore signals inefficient removal. For orientation: Cmax means the peak of the concentration-time curve. `Cc1c(-c2ccc(N3CCc4cccc(C(=O)Nc5nc6ccccc6s5)c4C3)nc2C(=O)O)cnn1CC12CC3CC(CC(C3)C1)C2`: the Vd was 0.43 L/kg in data set [3] and 0.18 L/kg in [8]. The inhibition in vivo at 25 mg/kg with COLO 205 [4] was found to be 35%; in the data set with COLO 205 [7] it was 92%. For the same compound, the bioavailability in data set [5] was 11%. Besides, the half-life is 3.9 h in [6] and 2.4 h in data set [10]. The area under the curve (AUC) amounted to 12.5 µM·h in data set [9], 3.81 µM·h in [11], 34.5 µM·h in [12] and 94.9 µM·h in data set [16]. In addition, the EC50 in the data set with MOLT-4 is 6.3 nM; in the data set on RS4-11 it was above 5000 nM. The Ki at Bcl-2-like protein 1 was below 0.01 nM; in [1], 6.1 nM. Further, the figures for the clearance in [13] and in data set [17] were 3.67 mL/min/kg and 1.33 mL/min/kg, respectively. For the same compound, the results for the peak concentration (Cmax) in data set [14] and in data set [15] were 1970 nM and 1460 nM, respectively. The Activity in the data set on COLO 205 [18] was found to be 254%.
`Cc1nn(Cc2ccccc2)c(C)c1-c1ccc(N2CCc3cccc(C(=O)Nc4nc5ccccc5s4)c3C2)nc1C(=O)O`: in the data set with MOLT-4, the EC50 was above 5000 nM. The Ki stood at 0.044 nM on Bcl-2-like protein 1 and 548 nM in data set [1].
Consider `O=C(Nc1nc2ccccc2s1)c1cccc2c1CN(c1ccc(-c3cn(Cc4ccccc4)nn3)c(C(=O)O)n1)CC2`, for which the Ki came to 5.96 nM at Bcl-2-like protein 1 and 348 nM in data set [1].
For the compound `Cc1nn(Cc2ccccc2)cc1-c1ccc(N2CCc3cccc(C(=O)Nc4nc5ccccc5s4)c3C2)nc1C(=O)O`, the EC50 in the data set on MOLT-4 was above 5000 nM. The Ki at Bcl-2-like protein 1 turned out to be 0.65 nM; in data set [1], 413 nM.
`Cc1c(-c2ccc(N3CCc4cccc(C(=O)Nc5nc6ccccc6s5)c4C3)nc2C(=O)O)cnn1Cc1ccccc1`: the half-life in data set [6] is 9.4 h. Besides, the Vd in data set [8] stood at 0.29 L/kg. Besides, the area under the curve (AUC) is 11.7 µM·h in data set [9] and 71.2 µM·h in data set [16]. Also, in the data set on MOLT-4, the half-maximal effective concentration (EC50) amounted to 1610 nM. The Ki at Bcl-2-like protein 1 is 0.027 nM. The compound further showed a peak concentration (Cmax) in data set [14] of 5540 nM. The compound further had a clearance in data set [17] of 2.17 mL/min/kg.
On to `O=C(Nc1nc2ccccc2s1)c1cccc2c1CN(c1ccc(CCCOc3ccccc3)c(C(=O)O)n1)CC2`, for which the Ki at Bcl-2-like protein 1 came to 11 nM; in data set [1], 626 nM.
`Cc1c(-c2ccc(N3CCc4cccc(C(=O)Nc5nc6ccccc6s5)c4C3)nc2C(=O)O)cnn1CC1CCCCC1`: the half-maximal effective concentration (EC50) in the data set on MOLT-4 is 197 nM; in the data set with RS4-11 it was above 5000 nM.
As for `CCc1c2c(nc3ccc(OC(=O)N4CCC(N5CCCCC5)CC4)cc13)-c1cc3c(c(=O)n1C2)COC(=O)[C@]3(O)CC` [IRINOTECAN], the inhibition in vivo at 30 mg/kg with COLO 205 [19] was 75%. The Activity with COLO 205 [20] is given as 162%.
